Data taken from ChEMBL document CHEMBL1153797, “Prenylxanthones and a bicyclo[3.3.1]nona-2,6-diene derivative from the fungus Emericella rugulosa” (J Nat Prod, 2009).
≈ marks a conversion by molar mass, not a printed value. Calls of active or inactive are those of the source. No cut-off for these calls is given here.

Tests used:
[1] = Cytotoxicity against human BC1 cells by SRB assay; format: functional, cell-based
Procedure, shortened: (§1)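 Human cell lines were epidermoid carcinoma KB, breast cancer BC1 and small-cell lung cancer NCI-H187. Cytotoxicity was read by the Skehan colorimetric method, and IC50 was reported in µg/mL. Ellipticine served as the reference substance.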

NCI-H187 = assay: Cytotoxicity against human NCI-H187 cells by SRB assay; format: functional, cell-based; procedure, shortened: as §1
Plasmodium falciparum = assay: Antimalarial activity against multidrug-resistant Plasmodium falciparum K1 assessed as inhibition of [3H]hypoxanthine uptake by microculture radioisotope technique; format: functional, organism-based
Procedure, shortened: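 In vitro culture of multidrug-resistant P. falciparum K1 parasites (Trager–Jensen method). Growth measured by [3H]-hypoxanthine uptake in a microculture radioisotope format. IC50 taken as the concentration giving 50% reduction in parasite growth. Artemisinin served as the reference standard.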

[2] = test system: Mycobacterium tuberculosis; assay: Antimycobacterial activity against Mycobacterium tuberculosis H37Ra by microplate Alamar blue assay; format: functional
Procedure, shortened: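 M. tuberculosis H37Ra tested by microplate Alamar Blue assay. Activity reported as MIC. Isoniazid and kanamycin sulfate were run as reference drugs.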

KB = assay: Cytotoxicity against human KB cells by SRB assay; format: functional, cell-based; procedure, shortened: as §1
[3] = Homo sapiens, BC1, read-out: IC50
[4] = Homo sapiens, NCI-H187, read-out: IC50
[5] = Plasmodium falciparum, K1, read-out: IC50

| Compound | IC50 [1, 3] [µg/mL] | IC50 (NCI-H187; [4]) [µg/mL] | IC50 (Plasmodium falciparum; [5]) [µg/mL] | IC50 (Plasmodium falciparum) | MIC [2] | IC50 ([1]; bc1) | IC50 (KB; kb) | IC50 (NCI-H187; nci-h187) | IC50 (KB; Homo sapiens, KB, read-out: IC50) [µg/mL] |
| --- | --- | --- | --- | --- | --- | --- | --- | --- | --- |
| Cc1c2ccncc2c(C)c2c1[nH]c1ccccc12 [ELLIPTECINE] | 0.32 (≈ 1.3 µM) | 0.26 (≈ 1.06 µM) |  |  |  |  |  |  |  |
| C[C@@H]1CC[C@H]2[C@@H](C)C(=O)O[C@@H]3O[C@@]4(C)CC[C@@H]1[C@]32OO4 [ARTEMISININ] |  |  | 0.001 (≈ 0.00354 µM) |  |  |  |  |  |  |
| C=C(C)[C@H](O)Cc1ccc(O)c2c(=O)c3c4c(c(C)cc3oc12)OC[C@H](C(=C)C)[C@H]4O [RUGULOXANTHONE C] |  |  |  | Not Active | inactive | Not Active | Not Active | Not Active |  |
| C=C(C)[C@H]1COc2c(C)cc3oc4c(C[C@H](O)C(C)(C)OC)ccc(O)c4c(=O)c3c2[C@@H]1O [TAJIXANTHONE METHANOATE] |  |  |  | Not Active | inactive | Not Active | Not Active | Not Active |  |
| C=C(C(=O)CC)[C@H]1[C@@]2(C)C=C(C)C[C@]1(C)C=C(C)[C@@H]2/C(C)=C\[C@@H]1C=CC(=O)C1 [RUGULOSONE] | 1.3 (≈ 3.43 µM) | 1.3 (≈ 3.43 µM) | 1.9 (≈ 5.02 µM) |  | 12.5 µg/mL (≈ 33 µM) |  |  |  | 2.6 (≈ 6.87 µM) |
| C=C(C)[C@H]1COc2c(C)cc3oc4c([C@H](OC)[C@@H]5OC5(C)C)ccc(O)c4c(=O)c3c2[C@@H]1O |  |  |  | Not Active | inactive | Not Active | Not Active | Not Active |  |
| C=C(C)[C@H]1COc2c(C)cc3oc4c(C[C@H](O)C(C)(C)O)ccc(O)c4c(=O)c3c2[C@@H]1O.O [TAJIXANTHONE HYDRATE] |  |  |  | Not Active | inactive | Not Active | Not Active | Not Active |  |
| C=C(C)[C@@H]1COc2c(C)cc3oc4c(C[C@@H]5OC5(C)C)ccc(O)c4c(=O)c3c2[C@H]1O [TAJIXANTHONE] |  |  |  | Not Active | inactive | Not Active | Not Active | Not Active |  |
| C=C(C)[C@H]1COc2c(C)cc3oc4c(CC(=O)C(C)C)ccc(O)c4c(=O)c3c2[C@@H]1O [RUGULOXANTHONE B] |  |  |  | Not Active | inactive | Not Active | Not Active | Not Active |  |
| C=C(C)[C@H]1COc2c(C)cc3oc4c(CC=C(C)C)ccc(O)c4c(=O)c3c2[C@@H]1O [SHAMIXANTHONE] |  |  |  | Not Active | inactive | Not Active | Not Active | Not Active |  |
| C=C(C)[C@H]1COc2c(C)cc3oc4c([C@@H](OC)[C@@H]5OC5(C)C)ccc(O)c4c(=O)c3c2[C@@H]1OC(C)=O |  |  |  | Not Active | inactive | Not Active | Not Active | Not Active |  |
| NC[C@H]1O[C@H](O[C@H]2[C@H](O)[C@@H](O[C@H]3O[C@H](CO)[C@@H](O)[C@H](N)[C@H]3O)[C@H](N)C[C@@H]2N)[C@H](O)[C@@H](O)[C@@H]1O.O=S(=O)(O)O [KANAMYCIN SULFATE] |  |  |  |  | 2 µg/mL |  |  |  |  |
| C=C(C)[C@H]1COc2c(C)cc3oc4c(C[C@H](O)C(C)(C)OCC)ccc(O)c4c(=O)c3c2[C@@H]1O [TAJIXANTHONE ETHANOATE] |  |  |  | Not Active | inactive | Not Active | Not Active | Not Active |  |
| NNC(=O)c1ccncc1 [ISONIAZID] |  |  |  |  | 0.04 µg/mL (≈ 0.292 µM) |  |  |  |  |
| C=C(C)[C@H]1COc2c(C)cc3oc4c(CC(C)(C)C=O)ccc(O)c4c(=O)c3c2[C@@H]1O [RUGULOXANTHONE A] |  |  |  | Not Active | inactive | Not Active | Not Active | Not Active |  |
